Experiment [1] has as its target Kynurenine 3-monooxygenase (Rattus norvegicus, UniProt O88867). Description: Inhibition of Wistar rat KMO assessed as 3-hydroxykynurenine formation preincubated for 5 mins using 100 uM kynurenine as substrate by LC-MS/MS analysis. The method, boiled down:
(§1)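 Liver mitochondrial KMO preparation (mouse C57 BL/6J, rat Wistar, human) at 0.3 mg protein/mL in 100 mM potassium phosphate pH 7.4 with 200 µM NADPH, 0.4 U/mL G6PDH, 3 mM glucose 6-phosphate. Compound pre-incubated 5 min at 25°C, then 100 µM kynurenine added; 40 min (rodent) or 60 min (human). Stopped with TCA; 3-hydroxykynurenine by LC-MS/MS. IC50 from 8-point 3-fold dilutions (top 3 or 30 µM), triplicates, n≥2 runs.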

The target of experiment [2] is Kynurenine 3-monooxygenase (Mus musculus, UniProt Q91WN4). Description: Inhibition of C57BL/6J mouse KMO assessed as 3-hydroxykynurenine formation preincubated for 5 mins using 100 uM kynurenine as substrate by LC-MS/MS analysis. The method, boiled down: as §1
Experiment [3] deals with Kynurenine 3-monooxygenase (Homo sapiens, UniProt O15229). Description: Inhibition of human KMO assessed as 3-hydroxykynurenine formation preincubated for 5 mins using 100 uM kynurenine as substrate by LC-MS/MS analysis. The method in brief:
as §1

Chain of Kynurenine 3-monooxygenase (Homo sapiens, UniProt O15229) (O15229 whole entry): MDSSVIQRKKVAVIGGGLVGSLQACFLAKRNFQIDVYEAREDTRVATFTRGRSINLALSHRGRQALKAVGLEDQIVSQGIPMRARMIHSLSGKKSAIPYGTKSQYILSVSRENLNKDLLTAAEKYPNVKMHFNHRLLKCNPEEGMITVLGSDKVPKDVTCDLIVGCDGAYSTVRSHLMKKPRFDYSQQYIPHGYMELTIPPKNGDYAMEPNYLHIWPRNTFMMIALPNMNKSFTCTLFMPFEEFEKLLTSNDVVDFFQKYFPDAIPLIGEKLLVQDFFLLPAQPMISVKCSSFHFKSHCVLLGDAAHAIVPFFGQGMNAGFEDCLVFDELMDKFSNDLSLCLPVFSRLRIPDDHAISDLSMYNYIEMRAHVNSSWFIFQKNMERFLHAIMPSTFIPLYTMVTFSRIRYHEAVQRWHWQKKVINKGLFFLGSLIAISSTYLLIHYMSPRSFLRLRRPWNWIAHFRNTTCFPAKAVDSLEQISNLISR
Chain of Kynurenine 3-monooxygenase (Rattus norvegicus, UniProt O88867) (O88867 whole entry): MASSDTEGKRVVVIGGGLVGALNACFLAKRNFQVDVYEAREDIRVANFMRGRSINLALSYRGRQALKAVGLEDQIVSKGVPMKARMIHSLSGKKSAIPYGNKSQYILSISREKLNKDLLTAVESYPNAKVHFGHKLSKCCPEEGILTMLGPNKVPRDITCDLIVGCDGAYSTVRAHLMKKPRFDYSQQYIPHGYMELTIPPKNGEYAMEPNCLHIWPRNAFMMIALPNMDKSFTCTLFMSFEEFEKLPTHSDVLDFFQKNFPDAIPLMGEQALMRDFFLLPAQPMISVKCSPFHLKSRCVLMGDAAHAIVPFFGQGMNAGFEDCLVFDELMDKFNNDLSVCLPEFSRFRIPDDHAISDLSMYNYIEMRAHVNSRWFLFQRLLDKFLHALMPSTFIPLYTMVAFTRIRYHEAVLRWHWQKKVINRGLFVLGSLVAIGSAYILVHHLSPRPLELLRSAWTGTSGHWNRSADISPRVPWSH
Chain of Kynurenine 3-monooxygenase (Mus musculus, UniProt Q91WN4) (Q91WN4 whole entry): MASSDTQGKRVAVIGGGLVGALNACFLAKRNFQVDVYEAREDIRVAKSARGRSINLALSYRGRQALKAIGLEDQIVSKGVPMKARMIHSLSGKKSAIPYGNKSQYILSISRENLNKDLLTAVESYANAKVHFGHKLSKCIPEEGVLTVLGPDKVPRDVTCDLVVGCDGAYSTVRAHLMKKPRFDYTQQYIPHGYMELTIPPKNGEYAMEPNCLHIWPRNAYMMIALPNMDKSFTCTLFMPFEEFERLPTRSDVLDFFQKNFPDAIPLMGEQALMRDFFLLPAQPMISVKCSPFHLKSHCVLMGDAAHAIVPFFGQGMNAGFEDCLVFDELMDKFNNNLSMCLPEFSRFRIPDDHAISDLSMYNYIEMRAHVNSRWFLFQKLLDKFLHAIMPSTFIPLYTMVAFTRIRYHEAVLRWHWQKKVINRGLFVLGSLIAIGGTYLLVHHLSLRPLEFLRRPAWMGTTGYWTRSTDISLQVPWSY

In general, IC50 refers to the concentration that inhibits the measured activity by half. With `COc1ccc(S(=O)(=O)Nc2nc(-c3cccc([N+](=O)[O-])c3)c(CO)s2)cc1OC`, the IC50 in experiment [1] was determined as 11 µM; in experiment [2], 22 µM; in experiment [3] it was 39 µM.

For the compound `COc1ccc(S(=O)(=O)Nc2nc(-c3cccc([N+](=O)[O-])c3)c(CN)s2)cc1OC`, the figures for the IC50 in experiment [1], in experiment [2] and in experiment [3] were 10 µM, 27 µM and 17 µM, respectively.
